Assay results: paper PMC3880025 (ACS nano, 2013)

How the values were obtained:
[1] = system: A549 cells; test: Cellular viability after exposure to QD-peptide conjugates; type: cell-based, human; conditions: exposure to 100 nM of 75 peptide/QD
[2] = system: COS-1 cells; test: as above; type: cell-based, African Green Monkey
[3] = system: PC12 cells; test: as above; type: cell-based, rat; conditions: exposure to 100 nM of 75 peptide/QD
[4] = system: Primary human dermal fibroblasts; test: as above; type: cell-based; conditions: exposure to 100 nM of 75 peptide/QD
[5] = system: Primary human dermal fibroblasts; test: Semi-quantitative imaging assay of QD uptake and endosomal escape; type: cell-based
Method in brief: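 Peptides were self-assembled onto 550 nm CdSe/ZnS QDs in DMEM with 25 mM HEPES at 25°C for 20–30 min (QDs typically 80–150 nM final). Cells on fibronectin-coated coverglass were exposed for 2 h at 37°C with Tf-Cy5 (50 µg/mL) to mark endosomes, then washed, cultured 48 h, fixed in 3.7% paraformaldehyde and DAPI-stained. Individual cells were imaged and classed for QD uptake (none/low/moderate/high) and endosomal escape.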

[6] = system: cultured cells; conditions: preliminary screening of QD cellular delivery; cited from earlier work
[7] = system: Hela cells; test: Cellular viability after exposure to QD-peptide conjugates; type: cell-based, human; conditions: exposure to 100 nM of 75 peptide/QD
[8] = system: HEK 293 cells; test: as above; type: cell-based, human; conditions: exposure to 100 nM of 75 peptide/QD
[9] = system: COS-1 cells; test: Semi-quantitative imaging assay of QD uptake and endosomal escape; type: cell-based, African Green Monkey

With WG•(Dap^Pal)•VKIKK•P9•GG•H6 [JB577] the “Cellular viability (%)” value [1] was 96 ±3%, the “Cellular viability, continuous 48 h exposure, peptide alone” value ([2]; continuous 48 h exposure to peptide alone) was 87±7% and the “Cellular viability, continuous 48 h exposure, QD conjugates” value ([2]; continuous 48 h exposure to peptide-QD conjugates) was 97±6%. The “Cellular viability (%)” value ([2]; exposure to 100 nM of 75 peptide/QD) was 98 ±4%, the “Cellular viability (%)” value [3] was 97 ±10% and the “Cellular viability (%)” value [4] was 92 ±6%. For the same substance, the “Overall uptake/escape: QD uptake class” value ([5]; first word of the cell) was “high (high (>60% uptake))”, the “Overall uptake/escape: endosomal escape class” value ([5]; second word of the cell) was “moderate (moderate (30–70%))” and the “Time after delivery at which cytosolic release peaked” value [6] was ~ 48 h. The “Time of endocytic uptake of QDs” value [6] was 1 to 2 h, the “Cellular viability (%)” value [7] was 98 ±1% and the “Cellular viability (%)” value [8] was 87 ±5%. For the same substance, the “% Escape in cells with uptake” value ([9]; 100 nM 550 nm QDs, 75 peptides/QD, 2 h incubation, 48 h culture) was ~ 77%, the “Endosomal escape / intracellular localization of QDs, result in words” value ([9]; QD-peptide conjugates, SAR comparison with JB577) was “well-dispersed throughout the cytosol” and the “Overall uptake/escape: QD uptake class” value ([9]; first word of the cell, 100 nM QDs, 75 peptides/QD, 48 h culture) was “high/high (high (>60% uptake))”.
